# Active and inactive are the calls of the source.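 The calls were made as follows, unless noted: active = viability at or below 30% in both replicate assays; inconclusive = viability at or below 30% in just one of the two assays; inactive = the rest.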
# What was measured:
# [1] = reduced viability of SK-BR-3 breast cancer cells – cell-based, 24 h, human, pilot screen (AID 572;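 active = viability at or below 10% of carrier control in both of two separate runs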;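 also: compound exposure lasted between 18 and 24 h rather than exactly 24 h; 100% = carrier-treated control wells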); settings: SK-BR-3 viability, CellTiter-Glo luminescence, at 10 µM, stronger effect = lower value
# [2] = HUVEC growth inhibition – cell-based, human, primary screen (AID 575); settings: HUVEC proliferation, CellTiter-Glo luminescence, 72 h; at 10 µM; stronger effect = lower value;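 also: 100% = median of untreated cell wells with 0.1% DMSO on each plate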
# How it was run: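 material = primary HUVEC, no more than 12 passages | input = 1250 cells per well | controls = vehicle and MePR control wells | measured by = CTG luminescence | times = 72 h compound incubation | format = collagen-coated 384-well format | read-out = % viability vs DMSO wells | doses = single 10 µM dose, 0.1% DMSO, from 5x medium stock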
# [3] = H69AR cell proliferation blockers – human, duplicate replicates, primary screen (AID 580;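 active = viability at or under a set limit in both replicates, limit being median viability minus 3 SD, cut at about 48% in these data, passing the limit was not always enough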;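 also: 100% = mean luminescence of untreated wells and 0% = no signal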); settings: H69AR lung tumor cells viability, ATP luminescence, 72 h; at 10 µM; stronger effect = lower value
# [4] = MRP1 drug-resistance reversers in H69AR cells – cell-based, doxorubicin co-treatment, pilot screen (AID 601;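 active = viability loss from added drug above about 55%, and viability with drug at most 40%, in both replicates, limit read from the data, passing the limit was not always enough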); settings: CellTiter-Glo, 72 h, at 10 µM; for differential viability (reversal): stronger effect = higher value
# [5] = yeast transport mutant growth inhibition pilot in 384-well plates, post-Golgi transport modulator project (AID 636; in the data active = inhibition above about 31%); settings: absorbance 615 nm, about 18 h, stronger effect = higher value
# [6] = growth suppression of yeast trafficking mutant, preliminary HTS, modulators of trafficking downstream of Golgi apparatus project, 1536-format plate, OD 615 nm (AID 637; in the data active = inhibition above about 30%); settings: yeast transport mutant growth, absorbance 615 nm, 18 h; stronger effect = higher value
# [7] = H69AR cells + 2 uM doxorubicin, measured here: viability with 2 uM doxorubicin, stronger effect = lower value
# [8] = H69AR cells, compound alone cytotoxicity
Compound,viability [1],viability [2],viability [3],differential viability (reversal) ([4]; H69AR cells + 2 uM doxorubicin),"viability [4, 7] [%]","viability [4, 8] [%]",inhibition [5],inhibition [6]
CCOc1ccccc1CN(Cc1ccco1)S(=O)(=O)c1ccc(-n2cnnn2)c(OC)c1,82.5% (inactive),54.7% (inactive),6.69% (active),-67.4% (inactive),74.1,6.69,-3.7% (inactive),-2.06% (inactive)
COC(=O)c1cc(Br)c(=O)n(CCc2ccc(F)cc2)c1,78% (inactive),118% (inactive),100% (inactive),8.46% (inactive),92,100,-5.27% (inactive),3.09% (inactive)
Cc1ccc(C2=N/C(=C/N3CCOCC3)C(=O)O2)cc1,84% (inactive),82.5% (inactive),90.6% (inactive),13.1% (inactive),77.5,90.6,-2.08% (inactive),-7.21% (inactive)
N#CC1=C(N)C(C#N)(C#N)[C@H](c2ccsc2)[C@H]2COCC=C12,126% (inactive),96% (inactive),97.4% (inactive),2.33% (inactive),95.1,97.4,-6.03% (inactive),2.58% (inactive)
CCn1c(SCc2cc(=O)[nH]c3ccccc23)nc2c1c(=O)n(C)c(=O)n2C,95% (inactive),109% (inactive),92% (inactive),-3.81% (inactive),95.8,92,0.68% (inactive),-2.18% (inactive)
COc1ccc(-c2ccc(=O)n(Cc3cc(=O)n4ccccc4n3)n2)cc1,102% (inactive),107% (inactive),97% (inactive),5.91% (inactive),91.1,97,-3.38% (inactive),4.36% (inactive)
C=CCOc1ccc(C2/C(=C(\O)c3c(C)[nH]c(C(=O)OC)c3C)C(=O)C(=O)N2CCN(C)C)cc1 (centres undefined),95% (inactive),82.7% (inactive),90.2% (inactive),-5.67% (inactive),95.9,90.2,0.52% (inactive),11.5% (inactive)
CCC(=O)Nc1cc(Cl)ccc1N1CCN(C(=O)CC)CC1,70% (inactive),92.6% (inactive),88.5% (inactive),3.43% (inactive),85,88.5,-4.66% (inactive),0.73% (inactive)
COc1cc(S(=O)(=O)NC2CCCCC2C)ccc1Cl (centres undefined),83% (inactive),98.3% (inactive),92.4% (inactive),-3.38% (inactive),95.8,92.4,-7.81% (inactive),1.45% (inactive)
CCOc1cc2[nH]c(=O)n(CCCCC(=O)NCc3ccco3)c(=O)c2cc1OCC,88% (inactive),90.7% (inactive),82.5% (inactive),-12.7% (inactive),95.3,82.5,-2.34% (inactive),1.97% (inactive)
Cc1nc2cc(NC(=O)N3c4ccccc4CC3C)ccc2o1 (centres undefined),91% (inactive),96.2% (inactive),86.3% (inactive),8.09% (inactive),78.2,86.3,-5.6% (inactive),-13.4% (inactive)
CCN(CC)c1nc(N(CC)CC)[nH]c(=O)n1,112% (inactive),110% (inactive),94.7% (inactive),2.19% (inactive),92.6,94.7,-4.94% (inactive),6.72% (inactive)
Cc1cc(NC(=O)CSc2nc(C3CCCCC3)nc3ccccc23)no1,101% (inactive),99.8% (inactive),80% (inactive),16.2% (inactive),63.9,80,-0.8% (inactive),-2% (inactive)
CC(=O)OCC(=O)[C@@]1(OC(C)=O)[C@@H](C)C[C@H]2[C@@H]3C[C@H](F)C4=CC(=O)C=C[C@]4(C)[C@@]3(F)[C@@H](O)C[C@@]21C,119% (inactive),102% (inactive),94.5% (inactive),5.08% (inactive),89.5,94.5,-1.69% (inactive),7.33% (inactive)
Cc1ccc(NC(=O)c2ccco2)c(NC(=O)CN2C(=O)c3ccccc3C2=O)c1,97% (inactive),110% (inactive),87.6% (inactive),-18.2% (inactive),106,87.6,-0.41% (inactive),3.27% (inactive)
C=CCN1C(=O)C2(/C(=C(\O)c3ccc4c(c3)OCCO4)C(=O)C(=O)N2CCCOC)c2ccccc21 (centres undefined),109% (inactive),96.6% (inactive),95.9% (inactive),11.2% (inactive),84.7,95.9,-8.36% (inactive),0.48% (inactive)
O=S(=O)(c1cccs1)N1CCN(Cc2nc3ccccc3s2)CC1,87% (inactive),72.1% (inactive),84.9% (inactive),-16.2% (inactive),101,84.9,4.79% (inactive),30.2% (active)
CCOc1nc(-c2ccncc2)nc2ccccc12,100% (inactive),93.7% (inactive),92.6% (inactive),0.47% (inactive),92.1,92.6,-7.4% (inactive),9.35% (inactive)

# — PubChem BioAssay
